# Results: ChEMBL document CHEMBL1141034, “Optimization of the in vitro and in vivo properties of a novel series of 2,4,5-trisubstituted imidazoles as potent cholecystokinin-2 (CCK2) antagonists” (J Med Chem, 2005)
# The source made the active and inactive calls. The rule behind the calls is not given here.
# Key:
# [1] = target: T1, Gastrin/cholecystokinin type B receptor (Rattus norvegicus) (UniProt P30553); assay: Antagonist activity against CCK2 receptor estimated from single shifts of pentagastrin concentration-effect curves in the isolated rat stomach; […]; type: functional, tissue-based
# T1 sequence (whole entry): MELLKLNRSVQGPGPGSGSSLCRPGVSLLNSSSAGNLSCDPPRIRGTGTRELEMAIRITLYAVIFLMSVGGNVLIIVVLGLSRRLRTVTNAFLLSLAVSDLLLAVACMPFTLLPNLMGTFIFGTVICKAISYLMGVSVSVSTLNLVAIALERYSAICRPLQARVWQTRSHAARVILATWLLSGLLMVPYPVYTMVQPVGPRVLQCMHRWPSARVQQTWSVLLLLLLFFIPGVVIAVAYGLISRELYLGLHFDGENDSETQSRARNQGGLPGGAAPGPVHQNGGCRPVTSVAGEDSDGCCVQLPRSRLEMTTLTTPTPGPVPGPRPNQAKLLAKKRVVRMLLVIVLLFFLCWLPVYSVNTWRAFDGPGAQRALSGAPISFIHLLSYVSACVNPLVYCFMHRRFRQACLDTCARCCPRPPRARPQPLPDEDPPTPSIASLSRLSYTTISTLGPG
# [2] = target: T2, Cholecystokinin receptor type A (Cavia porcellus, UniProt Q63931); assay: Concentration required to inhibit the binding of 20 pM [125I]BH-CCK-8S radioligand to guinea pig pancreas CCK1 receptor
# T2 sequence (Q63931 whole entry): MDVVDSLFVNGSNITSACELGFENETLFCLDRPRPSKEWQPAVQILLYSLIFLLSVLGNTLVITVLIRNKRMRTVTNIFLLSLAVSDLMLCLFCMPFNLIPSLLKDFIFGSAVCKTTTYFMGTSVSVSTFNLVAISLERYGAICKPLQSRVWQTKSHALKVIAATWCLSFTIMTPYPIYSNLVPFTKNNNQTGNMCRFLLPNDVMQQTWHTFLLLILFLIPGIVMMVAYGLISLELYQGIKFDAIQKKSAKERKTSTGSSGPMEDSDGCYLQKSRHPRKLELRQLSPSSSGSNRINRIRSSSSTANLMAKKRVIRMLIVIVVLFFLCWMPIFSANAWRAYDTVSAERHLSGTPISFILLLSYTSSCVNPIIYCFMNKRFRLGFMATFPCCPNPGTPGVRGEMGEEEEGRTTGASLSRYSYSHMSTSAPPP
# How it was run: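 CCK1 sites on guinea pig pancreatic cells. Competition with 20 pM [125I]BH-CCK-8S, reported as pKI. At least three separate experiments give ± SEM. Where only two experiments were run, no error is given (approximate SEM 0.1 log units).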
# [3] = target: T3, Gastrin/cholecystokinin type B receptor (Canis lupus familiaris, UniProt P30552); assay: Concentration required to inhibit the binding of [125I]-BH-CCK-8S radioligand to canine gastric mucosa CCK2 receptor
# T3 sequence (P30552 whole entry): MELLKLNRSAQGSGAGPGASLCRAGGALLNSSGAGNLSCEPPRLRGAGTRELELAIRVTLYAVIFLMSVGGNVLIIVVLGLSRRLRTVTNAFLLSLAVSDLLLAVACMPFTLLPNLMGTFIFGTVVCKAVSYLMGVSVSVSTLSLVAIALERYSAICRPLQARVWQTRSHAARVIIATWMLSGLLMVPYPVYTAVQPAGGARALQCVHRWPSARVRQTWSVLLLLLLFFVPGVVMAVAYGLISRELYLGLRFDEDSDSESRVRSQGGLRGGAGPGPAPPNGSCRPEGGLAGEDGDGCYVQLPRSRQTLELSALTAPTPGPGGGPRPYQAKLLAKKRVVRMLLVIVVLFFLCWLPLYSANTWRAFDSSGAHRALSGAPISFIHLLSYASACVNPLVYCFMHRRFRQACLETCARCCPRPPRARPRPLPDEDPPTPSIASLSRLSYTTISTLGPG
# How it was run: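 Canine gastric mucosa. Competition with [125I]BH-CCK-8S for CCK2 binding sites, reported as pIC50 ± SEM.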
# [4] = Lipophilicity was measured in octanol/buffer (pH 7.4); type: physicochemical
# How it was run: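 log D from partition between octanol and buffer at pH 7.4, given ± error.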
# [5] = target: T4, Gastrin/cholecystokinin type B receptor (Mus musculus, UniProt P56481); assay: Concentration required to inhibit the binding of 20 pM [125I]-BH-CCK-8S radioligand to mouse cortical membrane CCK2 receptor
# T4 sequence (P56481 whole entry): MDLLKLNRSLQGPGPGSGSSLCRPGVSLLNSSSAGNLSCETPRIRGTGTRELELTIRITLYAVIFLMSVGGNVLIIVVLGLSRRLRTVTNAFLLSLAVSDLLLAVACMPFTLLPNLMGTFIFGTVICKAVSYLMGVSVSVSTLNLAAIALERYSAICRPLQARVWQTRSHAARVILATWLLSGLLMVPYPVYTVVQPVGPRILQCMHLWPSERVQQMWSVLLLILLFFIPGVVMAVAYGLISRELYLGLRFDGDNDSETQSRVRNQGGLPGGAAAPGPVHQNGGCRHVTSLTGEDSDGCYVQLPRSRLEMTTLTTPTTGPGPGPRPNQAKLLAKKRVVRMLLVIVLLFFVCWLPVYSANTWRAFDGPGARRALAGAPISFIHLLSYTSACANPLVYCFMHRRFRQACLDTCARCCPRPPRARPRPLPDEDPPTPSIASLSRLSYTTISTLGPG
# How it was run: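 Mouse cerebral cortex homogenates. Competition with 20 pM [125I]BH-CCK-8S for CCK2 sites, reported as pKI. At least three separate experiments give ± SEM. Where only two experiments were run, no error is given (approximate SEM 0.1 log units).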
# [6] = target: T5, Gastrin/cholecystokinin type B receptor (Canis lupus familiaris) (UniProt P30552); assay: Percent inhibition (i.v., 3.0 mg/Kg) against dog CCK2 receptor
# T5 sequence (whole entry): T3 sequence (P30552 whole entry)
# How it was run: (§1)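 Conscious dogs given a bolus iv or intraduodenally during pentagastrin-stimulated acid secretion. Result is the peak percentage inhibition of acid output in the first four collection periods (1 h) after dosing, ± SEM, with the number of replicates stated.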
# [7] = target: T5, Gastrin/cholecystokinin type B receptor (Canis lupus familiaris); assay: Percent inhibition (i.d., 10.0 mg/Kg) against dog CCK2 receptor; how it was run: as §1
# [8] = target: T5, Gastrin/cholecystokinin type B receptor (Canis lupus familiaris); assay: Percent inhibition (i.v., 1.0 mg/Kg) against dog CCK2 receptor; how it was run: as §1
# [9] = target: T6, Gastrin/cholecystokinin type B receptor (Rattus norvegicus, UniProt P30553); assay: Antagonist activity against CCK2 receptor estimated from single shifts of pentagastrin concentration-effect curves in the isolated rat stomach; type: functional, tissue-based; conditions: read-out: pA2 (converted)
# T6 sequence (P30553 whole entry): T1 sequence (whole entry)
Structure (SMILES),Ki [2],Ki [5],further results
O=C(O)c1cccc(NC(=O)c2cc(-c3ccccc3)[nH]c2CCC23CC4CC(CC(C4)C2)C3)c1,2090 nM,–,pA2 [1]: inactive
Cc1ccc(NC(=O)c2[nH]c(C3(C)CCCCC3)nc2CCC23CC4CC(CC(C4)C2)C3)cc1C(=O)O,–,3.31 nM,IC50 [3]: 11.2 nM; logD [4]: 4.91; inhibition [6]: 54%
Cc1ccccc1-c1cc(C(=O)Nc2cccc(C(=O)O)c2)c(CCC23CC4CC(CC(C4)C2)C3)[nH]1,2190 nM,–,pA2 [1]: inactive
Cc1ccccc1-c1nc(C(=O)Nc2cccc(C(=O)O)c2)c(CCC23CC4CC(CC(C4)C2)C3)[nH]1,661 nM,–,–
CNc1cccc(NC(=O)c2[nH]c(-c3ccccc3C)nc2CCC23CC4CC(CC(C4)C2)C3)c1,–,11200 nM,–
Cc1ccccc1-c1nc(C(=O)Nc2cccc(C(=O)O)c2)c(CCC(C)C)[nH]1,661 nM,8320 nM,Kb [9]: 26.3 nM
COC(=O)c1cccc(NC(=O)c2[nH]c(-c3ccccc3C)nc2CCC23CC4CC(CC(C4)C2)C3)c1,–,> 100000 nM,–
COc1ccc(NC(=O)c2[nH]c(-c3ccccc3C)nc2CCC23CC4CC(CC(C4)C2)C3)cc1C(=O)O,–,–,pA2 [1]: inactive
CC(C)(C)c1nc(C(=O)Nc2cccc(C(=O)O)c2)c(CCC23CC4CC(CC(C4)C2)C3)[nH]1,2880 nM,–,–
O=C(O)c1cccc(NC(=O)c2[nH]c(-c3ccc4ccccc4c3)nc2CC2CCCCCC2)c1,2510 nM,–,pA2 [1]: inactive
O=C(O)c1cccc(NC(=O)c2[nH]c(-c3ccccc3)nc2CCC23CC4CC(CC(C4)C2)C3)c1,1320 nM,316 nM,–
Cc1cccc(NC(=O)c2[nH]c(-c3ccccc3C)nc2CCC23CC4CC(CC(C4)C2)C3)c1,–,> 100000 nM,–
Cc1ccccc1-c1nc(CCC23CC4CC(CC(C4)C2)C3)c(C(=O)Nc2ccc(N(C)C)c(C(=O)O)c2)[nH]1,794 nM,–,–
Cc1cccc(C)c1-c1nc(C(=O)Nc2cccc(C(=O)O)c2)c(CCC23CC4CC(CC(C4)C2)C3)[nH]1,> 10000 nM,141 nM,–
O=C(O)c1cccc(NC(=O)c2cc(-c3ccc4ccccc4c3)[nH]c2CC2CCCCCC2)c1,3020 nM,–,pA2 [1]: inactive
Cc1ccccc1-c1nc(C(=O)Nc2cccc(C(=O)O)c2)c(CC23CC4CC(CC(C4)C2)C3)[nH]1,–,–,pA2 [1]: inactive
O=C(O)c1cccc(NC(=O)c2nc(C34CCC(CC3)CC4)[nH]c2COC23CC4CC(CC(C4)C2)C3)c1,776 nM,27.5 nM,–
O=C(O)c1cccc(NC(=O)c2[nH]c(C3CC3)nc2CCC23CC4CC(CC(C4)C2)C3)c1,2340 nM,–,–
Cc1cc(C)c(-c2nc(C(=O)Nc3cccc(C(=O)O)c3)c(CCC34CC5CC(CC(C5)C3)C4)[nH]2)c(C)c1,724 nM,26.9 nM,–
CC(C)c1nc(C(=O)Nc2cccc(C(=O)O)c2)c(CCC23CC4CC(CC(C4)C2)C3)[nH]1,1450 nM,–,–
Cc1ccc(-c2nc(C(=O)Nc3cccc(C(=O)O)c3)c(CCC34CC5CC(CC(C5)C3)C4)[nH]2)c(C)c1,617 nM,–,–
O=C(O)c1cccc(NC(=O)c2[nH]c(C3CCCCCCCCCCC3)nc2CCC23CC4CC(CC(C4)C2)C3)c1,–,–,pA2 [1]: inactive
CCCc1nc(C(=O)Nc2cccc(C(=O)O)c2)c(CCC23CC4CC(CC(C4)C2)C3)[nH]1,1120 nM,–,–

# Further lines, with some results ahead:
Ki [2],Ki [5],Structure (SMILES),further results
398 nM,–,Cc1ccccc1-c1nc(C(=O)Nc2cccc(CC(=O)O)c2)c(CCC23CC4CC(CC(C4)C2)C3)[nH]1,pA2 [1]: inactive
525 nM,39.8 nM,O=C(O)c1cccc(NC(=O)c2[nH]c(C3CCCC3)nc2CCC23CC4CC(CC(C4)C2)C3)c1,–
302 nM,6.92 nM,Cc1ccccc1-c1nc(C(=O)Nc2cccc(CCC(=O)O)c2)c(CCC23CC4CC(CC(C4)C2)C3)[nH]1,–
562 nM,–,CC1(c2nc(C(=O)Nc3cccc(C(=O)O)c3)c(CCC34CC5CC(CC(C5)C3)C4)[nH]2)CCCCC1,–
575 nM,–,O=C(O)c1cccc(NC(=O)c2[nH]c(C3CCCCC3)nc2CCC23CC4CC(CC(C4)C2)C3)c1,IC50 [3]: 29.5 nM; logD [4]: 4.12; inhibition [7]: 46%; inhibition [8]: 40%
123 nM,3.02 nM,Cc1cc(C)c(-c2nc(C(=O)Nc3ccc(C)c(C(=O)O)c3)c(CCC34CC5CC(CC(C5)C3)C4)[nH]2)c(C)c1,IC50 [3]: 39.8 nM; logD [4]: 4.9; Kb [9]: 3.31 nM; inhibition [6]: 76%
126 nM,–,O=C(O)c1cccc(NC(=O)c2[nH]c(C3CCCCCC3)nc2CCC23CC4CC(CC(C4)C2)C3)c1,–
324 nM,20.4 nM,O=C(O)c1cccc(NC(=O)c2[nH]c(C34CCC(CC3)CC4)nc2CCC23CC4CC(CC(C4)C2)C3)c1,–
537 nM,13.8 nM,Cc1cc(C)c(-c2nc(C(=O)Nc3cccc(C(=O)O)c3)c(COC34CC5CC(CC(C5)C3)C4)[nH]2)c(C)c1,IC50 [3]: 63.1 nM; logD [4]: 3.02; inhibition [8]: 61%
562 nM,–,Cc1ccccc1-c1nc(C(=O)Nc2ccc(F)c(C(=O)O)c2)c(CCC23CC4CC(CC(C4)C2)C3)[nH]1,–
295 nM,617 nM,Cc1ccccc1-c1nc(C(=O)Nc2cccc(C(=O)O)c2)c(CCC2CCCCC2)[nH]1,–
417 nM,–,Cc1ccc(NC(=O)c2nc(-c3ccccc3C)[nH]c2CCC23CC4CC(CC(C4)C2)C3)cc1C(=O)O,Kb [9]: 33.1 nM
562 nM,13.5 nM,O=C(O)c1cccc(NC(=O)c2nc(C3CCCCC3)[nH]c2COC23CC4CC(CC(C4)C2)C3)c1,IC50 [3]: 19.5 nM; logD [4]: 2.73; inhibition [8]: 76%
